ChEMBL document CHEMBL2177000, “Pharmacokinetic optimization of class-selective histone deacetylase inhibitors and identification of associated candidate predictive biomarkers of hepatocellular carcinoma tumor response” (J Med Chem, 2012)
pIC50: −log10 of the molar value. ≈ marks a conversion by molar mass, not a printed value. Calls of active or inactive are those of the source. No cut-off for these calls is given here.

Key:
Mus musculus [1] = assay: Cmax in BALB/C mouse at 10 mg/kg, po or 2 mg/kg, iv by LC-MS/MS method; type: ADME, organism-based; details: in vivo
Outline: (§1)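 Female-unspecified BALB/C nude mice (15−20 g, N = 16 per arm); iv bolus 2 mg/kg in 5% DMSO/40% PEG400/55% saline and/or oral gavage 10 mg/kg as 0.445% microcrystalline cellulose microsuspension. Blood sampled at nine (iv) or eight (po) time points into sodium heparin tubes; plasma by LC-MS/MS; noncompartmental analysis.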

Mus musculus [2] = assay: Oral bioavailability in BALB/C mouse at 10 mg/kg by LC-MS/MS method; type: ADME, organism-based; details: in vivo
Outline: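 Bioavailability from single-dose iv (2 mg/kg, 5% DMSO/40% PEG400/55% saline) and oral gavage (10 mg/kg, 0.445% microcrystalline cellulose microsuspension) studies in BALB/C nude mice (N = 16 per arm); plasma at eight (po) or nine (iv) time points, LC-MS/MS, noncompartmental analysis.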

[3] = Solubility in 50 mM phosphate buffer at pH 6.5 by HPLC method; type: physicochemical
Outline: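 10 mM DMSO stock dried, residue redissolved in 50 mM phosphate buffer pH 6.5, stirred 1 h and shaken 2 h, left overnight, filtered and analysed by HPLC against calibration standards of 50−500 μM diluted from the DMSO stock.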

HGC-27 = type: functional, Homo sapiens
Bel-7402 = type: functional, Homo sapiens
SK-HEP1 = type: functional, Homo sapiens
SGC-7901 [4] = type: functional, Homo sapiens
SMMC-7721 = assay: Induction of apoptosis in human SMMC-7721 cells assessed as early apoptotic cell level at 5 uM incubated for 48 hrs by FITC/Annexin V staining based flow cytometry (reference value: 2.61%)
Mus musculus [5] = assay: Up-regulation of CACNA1G gene expression in human hepatocellular carcinoma patient tumor xenografted in BALB/C mouse at 100 mg/kg, po administered every other day for 4 weeks by […]; type: functional, organism-based; design: dose 100 mg/kg
Outline: (§2)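 Patient HCC tumor fragments (3 × 3 × 3 mm3) implanted subcutaneously in female BALB/c nu/nu mice; at ~200 (150−250) mm3 dosed orally Q2D 100 mpk in 15% Kleptose pH 4.5 tartaric buffer for about four weeks. Tumor RNA (TRIzol, DNase I) run on 22-gene qRT-PCR array, normalized to GAPDH/β-glucuronidase by ΔCt, fold change versus day 0.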

Mus musculus [6] = assay: Up-regulation of THBS1 gene expression in human hepatocellular carcinoma patient tumor xenografted in BALB/C mouse at 100 mg/kg, po administered every other day for 4 weeks by […]; type: functional, organism-based; design: dose 100 mg/kg; outline: as §2
Mus musculus [7] = assay: Up-regulation of FN1 gene expression in human hepatocellular carcinoma patient tumor xenografted in BALB/C mouse at 100 mg/kg, po administered every other day for 4 weeks by […]; type: functional, organism-based; design: dose 100 mg/kg; outline: as §2
SGC-7901 [8] = assay: Inhibition of Class 1 histone deacetylase in human SGC7901 cells assessed as […] at 0.6 to 5 uM incubated for 24 hrs by Western blot method; type: cell-based
Outline: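 SGC-7901 cells (1 × 10^6) seeded overnight, treated 24 h at indicated concentrations; lysed on ice with protease inhibitor, 15 000 g supernatant; 30 μg protein by SDS-PAGE, nitrocellulose, antibody probing for acetylated histone H3 and p21, ECL detection.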

Mus musculus [9] = assay: Down-regulation of CFLAR gene expression in human hepatocellular carcinoma patient tumor xenografted in BALB/C mouse at 100 mg/kg, po administered every other day for 4 weeks by […]; type: functional, organism-based; design: dose 100 mg/kg
Outline: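 Patient-derived HCC xenografts dosed 100 mpk Q2D PO; tumor total RNA (TRIzol, DNase I treated, column-purified) run on a customized 22-gene qRT-PCR array; ΔCt against mean of GAPDH and β-glucuronidase, fold-change relative to day 0 (pre-treatment).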

Mus musculus [10] = assay: Inhibition of Class 1 histone deacetylase in treatment non-responding human hepatocellular carcinoma patient tumor xenografted in BALB/C mouse assessed as induction of histone H3 acetylation at 100 mg/kg, po administered every other day for 4 weeks by immunohistochemistry; type: functional, organism-based; design: dose 100 mg/kg
Outline: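 Patient-derived HCC xenografts in female nude mice given 100 mpk Q2D PO (15% Kleptose, pH 4.5 tartaric buffer); single dose on last day, tumors harvested 0 to 24 h post-dose. Paraffin sections, citrate pH 6.0 antigen retrieval, anti-Ac-H3 (Lys9) 1:200 overnight 4 °C, HRP/DAB; scored 0−3 independently by two pathologists.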

[11] = target: Histone deacetylase (Homo sapiens) (UniProt Q13547+O15379+Q9UBN7+Q92769+Q9UQL6+Q8WUI4+Q9BY41+Q96DB2+P56524+Q9UKV0+Q969S8); assay: Inhibition of Class 1 histone deacetylase in human HeLa cells assessed as induction in p21 protein expression at 3 uM incubated for 16 hrs by luciferase reporter gene assay relative to HDAC inhibitor entinostat; type: cell-based; design: scale not given: the % may be the effect or the level left
Mus musculus [12] = assay: Up-regulation of TFPI2 gene expression in human hepatocellular carcinoma patient tumor xenografted in BALB/C mouse at 100 mg/kg, po administered every other day for 4 weeks by […]; type: functional, organism-based; design: dose 100 mg/kg; outline: as §2
Mus musculus [13] = assay: Up-regulation of RASSF1 gene expression in human hepatocellular carcinoma patient tumor xenografted in BALB/C mouse at 100 mg/kg, po administered every other day for 4 weeks by […]; type: functional, organism-based; design: dose 100 mg/kg; outline: as §2
Mus musculus [14] = assay: Inhibition of Class 1 histone deacetylase in human Bel7404 cells xenografted BALB/C mouse assessed as induction of histone H3 acetylation at 50 mg/kg, po qd for 4 weeks by Western blot method; details: Bel-7404
[15] = Volume of distribution at steady state in BALB/C mouse at 10 mg/kg, po or 2 mg/kg, iv by LC-MS/MS method; type: ADME, organism-based; design: unit not given here; details: in vivo, read-out: Vdss
Outline: (§3)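 Single-dose PK: iv bolus 2 mg/kg in 5% DMSO/40% PEG400/55% saline and/or oral gavage 10 mg/kg as 0.445% microcrystalline cellulose microsuspension; BALB/C nude mice (15−20 g, N = 16 per arm) or male Sprague−Dawley rats (250 ± 20 g, N = 3). Blood at eight (po) or nine (iv) time points into sodium heparin, plasma by LC-MS/MS, noncompartmental analysis.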

Cytochrome P450 2D6 = Cytochrome P450 2D6 (Homo sapiens, UniProt P10635); assay: Inhibition of CYP2D6 in human liver microsomes in presence of NADPH by LC-MS/MS method; type: ADME, Microsome
[16] = AUC in BALB/C mouse at 10 mg/kg, po or 2 mg/kg, iv by LC-MS/MS method; type: ADME, organism-based, Plasma; details: BALB/C, plasma; outline: as §1
[17] = Tmax in BALB/C mouse at 10 mg/kg, po or 2 mg/kg, iv by LC-MS/MS method; type: ADME, organism-based; details: BALB/C, in vivo; outline: as §3
[18] = Half life in BALB/C mouse at 10 mg/kg, po or 2 mg/kg, iv by LC-MS/MS method; type: ADME, organism-based; details: BALB/C, in vivo; outline: as §1

Cytochrome P450 2D6, sequence (P10635 whole entry): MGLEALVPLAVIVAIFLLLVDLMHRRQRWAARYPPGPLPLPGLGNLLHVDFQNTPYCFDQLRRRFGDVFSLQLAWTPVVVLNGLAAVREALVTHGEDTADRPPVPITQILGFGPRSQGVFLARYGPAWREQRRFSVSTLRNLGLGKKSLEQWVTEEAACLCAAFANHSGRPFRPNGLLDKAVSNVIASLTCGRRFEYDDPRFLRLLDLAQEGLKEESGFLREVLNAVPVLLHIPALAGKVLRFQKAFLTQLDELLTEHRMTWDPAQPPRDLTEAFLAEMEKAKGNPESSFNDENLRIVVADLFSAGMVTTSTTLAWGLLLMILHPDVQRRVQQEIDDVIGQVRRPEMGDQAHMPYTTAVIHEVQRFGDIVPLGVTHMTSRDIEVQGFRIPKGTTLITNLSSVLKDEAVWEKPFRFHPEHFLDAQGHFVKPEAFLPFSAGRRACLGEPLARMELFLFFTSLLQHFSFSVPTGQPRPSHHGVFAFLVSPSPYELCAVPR

Question: What does the source list for `CN1C[C@H](C(=O)Nc2ccc(Cl)cc2)[C@@H](c2ccc(/C=C/C(=O)Nc3ccccc3N)cc2)C1` [listing 1 of 2 here]?
Answer: Cmax (Mus musculus [1]): 893 ng/mL; F (Mus musculus [2]): 100%; solubility [3]: 136 µg/mL (≈ 286 µM); GI90 (HGC-27): 1 µM; GI90 (Bel-7402): 1.2 µM; GI90 (SK-HEP1): 2.5 µM; GI90 (SGC-7901 [4]): 1.4 µM; Activity (SMMC-7721): 3.56%

Question: With `CN1C[C@H](C(=O)Nc2ccc(Cl)cc2)[C@@H](c2ccc(/C=C/C(=O)Nc3ccccc3N)cc2)C1` [listing 2 of 2 here] as the compound, how does the Activity (Mus musculus [5]) read?
Answer: Active

Question: What about the Activity (Mus musculus [6]) of the same compound?
Answer: Active

Question: What about the Activity (Mus musculus [7]) of the same compound?
Answer: Active

Question: What about the inhibition (SGC-7901 [8]) of the same compound?
Answer: Dose-dependent effect

Question: And the Activity (Mus musculus [9])?
Answer: Active

Question: And the inhibition (Mus musculus [10])?
Answer: inactive

Question: What about the Activity [11] of the same compound?
Answer: 257%

Question: And the Activity (Mus musculus [12])?
Answer: inactive

Question: What about the Activity (Mus musculus [13]) of the same compound?
Answer: inactive

Question: And the inhibition (Mus musculus [14])?
Answer: Active

Question: What does the source list for `CN1C[C@H](C(=O)Nc2ccc(Cl)cc2)[C@@H](c2ccc(/C=C/C(=O)Nc3ccccc3N)cc2F)C1` (racemic)?
Answer: Vd [15]: 3; pIC50 (Cytochrome P450 2D6): 5.05; AUC [16]: 3570 ng·h/mL; Tmax [17]: 2 h; Activity [11]: 130%; half-life [18]: 204 min

Question: For `CN1C[C@@H](C(=O)Nc2ccc(Cl)cc2)[C@H](c2ccc(/C=C/C(=O)Nc3ccccc3N)cc2)C1`, which AUC [16] is on record?
Answer: 2540 ng·h/mL

Question: What about the Tmax [17] of the same compound?
Answer: 1 h

Question: And the half-life [18]?
Answer: 372 min
